Laboratory results from ChEMBL document CHEMBL1909634, “Vitamin B6s inhibit oxidative stress caused by Alzheimer's disease-related Cu(II)-β-amyloid complexes-cooperative action of phospho-moiety” (Bioorg Med Chem Lett, 2011).
Where a name gives a salt, the structure may show the parent alone.

Columns and labels:
Format in all cases: functional
[1] = Competitive inhibition of Cu2-amyloid beta (1 to 20) complex-induced DTBC oxidation by spectrophotometry
Procedure, shortened: (§1)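 Cu(II)–Aβ complex formed just before assay by mixing stoichiometric Cu(II) and peptide at μM level in the reaction solution. Several concentrations of DTBC or THB substrate are incubated with a constant Cu(II)–Aβ concentration in 0.1 M HEPES, pH 7.4, 25 °C. Ki is obtained from Lineweaver–Burk analysis assuming competitive inhibition.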

[2] = Competitive inhibition of Cu2-amyloid beta (1 to 16) complex-induced DTBC oxidation by spectrophotometry; procedure, shortened: as §1
[3] = Competitive inhibition of Cu2-amyloid beta (1 to 20) complex-induced THB oxidation by spectrophotometry; procedure, shortened: as §1
[4] = Inhibition of Cu2-amyloid beta (1 to 20) complex-induced dopamine oxidation by spectrophotometry
Procedure, shortened: (§2)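 Cu(II)–Aβ prepared fresh from stoichiometric Cu(II) and peptide at μM level. Dopamine oxidation (1.0 mM for inhibition plots; varied for Lineweaver–Burk) is catalysed by 2.0 μM Cu–Aβ1-40, 3.0 μM Cu–Aβ1-16, or 3.0 or 17.0 μM Cu–Aβ1-20, in 0.1 M HEPES pH 7.4, 25 °C. Inhibitor is titrated to give IC50. Ki comes from a 1/v vs 1/[dopamine] plot, competitive model.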

[5] = Inhibition of Cu2-amyloid beta (1 to 40) complex-induced dopamine oxidation by spectrophotometry; procedure, shortened: as §2
[6] = Inhibition of Cu2-amyloid beta (1 to 16) complex-induced dopamine oxidation by spectrophotometry; procedure, shortened: as §2
[7] = Competitive inhibition of full-length Cu2-amyloid beta (1 to 40) complex-induced dopamine oxidation by Lineweaver-Burk plot analysis; procedure, shortened: as §2
[8] = Inhibition of Cu2-amyloid beta (1 to 16) complex-induced THB oxidation by spectrophotometry; procedure, shortened: as §1
[9] = Inhibition of Cu2-amyloid beta (1 to 16) complex-induced DTBC oxidation by spectrophotometry; procedure, shortened: as §1

Cc1ncc(COP(=O)(O)O)c(C=O)c1O [PYRIDOXAL PHOSPHATE ANHYDROUS]
Ki [1]: 0.2 mM | Ki [2]: 0.13 mM

Cc1ncc(CO)c(C=O)c1O [PYRIDOXAL]
Ki [1]: 1.12 mM | Ki [2]: 0.67 mM | Ki [3]: 2.8 mM

Cc1ncc(CO)c(CN)c1O [PYRIDOXAMINE]
IC50 [4]: 7 mM | Ki [4]: 1.4 mM | IC50 [5]: 7 mM | IC50 [6]: 7 mM | Ki [7]: 1.42 mM

Cc1ncc(CO)c(CO)c1O [PYRIDOXINE HYDROCHLORIDE]
Ki [8]: 8.67 mM | Ki [4]: 8.29 mM | Ki [9]: 5.05 mM | Ki [6]: 5.56 mM
